Screening data (PubChem BioAssay)
An excerpt weighted towards active compounds, which were near 1.8% of everything screened.
PABP1 MLLE inh: blocks PAM2 peptide binding to the PABP1 MLLE domain. 360,000 compounds, 0.36% hits. GST-MLLE / FITC-PAM2 fluorescence polarization. inhibition, % at 20 µM. P11940. AID 588489; in the data active = inhibition above about 35%, passing the limit was not always enough;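 also: plate controls were DMSO wells with GST-MLLE for no effect and wells lacking GST-MLLE protein for full effect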
eIF4E 4G PPI: inhibitors of eIF4E and eIF4G interaction in translation initiation; P63073+Q04637; TR-FRET eIF4E-eIF4GI(517-606) binding, 2 h; inhibition, % at 21.7 µM; 220,000 compounds, 0.37% hits; AID 782;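 active = inhibition above about 30%, limit read from the data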;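 also: 0% = full FRET control wells and 100% = background wells lacking eIF4GI fragment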
eIF4H FP inh: inhibitors of RNA binding by human eIF4H; inhibition, % at 35 µM; eIF4H fluorescence polarization binding assay; Q15056; 290,000 compounds, 0.94% hits;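 also: calls also rest on retests at 20 µM and on dose response follow-up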
HCV core dimer: HCV core protein dimerization inhibition. TR-FRET GST/Flag-core106 dimerization, 1536-well. inhibition, % at 5 µM. 300,000 compounds, 0.33% hits. AID 1899;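 active = inhibition above the mean of all tested compounds plus 3 SD, set per screening campaign, cut at about 45% in these data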
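System: GST-tagged and Flag-tagged HCV core protein residues 1-106 / Input: core106 proteins, GST 13.5 nM and Flag 17 nM / Buffer or medium: KF-containing HEPES buffer, pH 7.45, DTT, CHAPS, BSA / Probe or stimulus: Eu-anti-GST and XL665-anti-Flag labelled anti-tag antibodies / Schedule: 4 h, 22.5 °C incubation / Technique: TR-FRET 671 and 617 nm emission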
PABP FP inh: blocks human PABP binding to poly(A) RNA; P11940; AID 2014; fluorescence polarization; 290,000 compounds, 1% hits; calls only at 35 µM;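 also: calls also rest on retests at 20 µM and on dose response follow-up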
SUMO HTRF inh: blocks human SUMOylation mediated by UBC9. P63279. HTRF SUMOylation assay, SAE1/SAE2 + UBC9, in vitro. inhibition, % at 35 µM. 290,000 compounds, 0.36% hits. AID 2006; in the data active = inhibition above about 50%, passing the limit was not always enough; inconclusive = no clear call, values can overlap the other calls
Target sequence (P63279 whole entry, looked up): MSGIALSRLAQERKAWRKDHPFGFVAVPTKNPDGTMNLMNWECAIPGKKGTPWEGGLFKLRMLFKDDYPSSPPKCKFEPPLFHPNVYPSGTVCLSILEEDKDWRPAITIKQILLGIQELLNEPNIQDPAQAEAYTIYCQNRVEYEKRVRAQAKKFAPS
Active calls of the source: *; i = inactive; ? = inconclusive; . = no result shown; + = active, no number; [ ] = dose if it differs, or a comment. Unless noted, no rule for the calls is given here.

SMILES | PABP1 MLLE inh | eIF4E 4G PPI | eIF4H FP inh | HCV core dimer | PABP FP inh | SUMO HTRF inh
CC(C)C(=O)Nc1cccc(NC(=S)NC(=O)c2ccc([N+](=O)[O-])cc2)c1 | -53 | 3 | -10 | -2 | i | 15
Cc1cccc(NC(=O)CSc2nnc(-c3ccco3)c(-c3ccco3)n2)c1 | 28 | 11 | 89 | . | + | 46
C#CCN1c2ccccc2Sc2cccnc21 | 0 | . | 11 | 1 | i | 15
O=C(NC(c1ccc(Cl)cc1)c1cnccn1)C1CCN(Cc2cccc(C(F)(F)F)c2)CC1 (stereo not drawn) | -2 | . | . | . | . | .
COCc1nnc(NC(=O)C2CC(=O)N(CCc3ccc(F)cc3)C2)s1 (stereo not drawn) | 16 | . | 0 | -7 | i | -4
COc1ccc(NC(=O)c2cccc(Oc3ccccc3)c2)cn1 | 8 | . | -4 | 0 | i | 5
Cn1cccc1CC(=O)NNC(=S)Nc1ccc(Cl)cc1Cl | 26 | 3 | 58* | -4 | + | 5
Cc1cc(SCNC(=O)c2ccccc2)nc(C(C)C)n1 | 41* | 1 | -7 | 2 | i | 9
COc1ccc(C(=O)Nc2nnc(CC(=O)N/N=C/c3ccc(O)cc3O)s2)cc1 | -44 | . | 76* | -27 | i | 46
CCn1c(SCC(=O)Nc2ccc3c(c2)c2ccccc2n3CC)nnc1-c1ccco1 | -10 | -1 | -2 | 65* | i | 12
COc1ccccc1Nc1nc(N)nc(CN2CCCCC2)n1 | -10 | 2 | 2.7* | 11 | + | 13
CC(=O)c1c2c3c(c(Br)ccc3n(C)c1=O)C(=O)c1ccccc1-2 | 59* | . | . | 17 | . | .
CN(C)c1ccc(/C=C(\C#N)C(=O)NCc2ccco2)cc1 | . | 7 | -6 | -22 | i | 22
Cc1nnc(N2C(=O)c3oc4ccccc4c(=O)c3C2c2ccco2)s1 (stereo not drawn) | 48* | 6 | 22 | 17 | i | 8
Cc1ccc(/C=C/C(=O)Nc2nn[nH]n2)o1 | 36* | 3 | 38 | -4 | i | 4
CCOC(=O)c1c(CC(C)C)csc1NC(=O)COC(=O)c1cnc(C)cn1 | 0 | . | . | . | . | .
O=S(=O)(c1ccc(=S)[nH]c1)N1CCOCC1 | 46* | . | . | . | . | .
Cc1cc(C(=O)N/N=C/c2cc(Br)ccc2OC(=O)c2ccc(Br)cc2)n[nH]1 | . | 23 | -12 | 6 | i | 67*
CCN(C(=O)CSc1n[nH]c(N)n1)c1cccc2ccccc12 | -4 | . | . | . | . | .
Cc1ccc2[nH]c3c(=O)n(CC(=O)NCc4ccco4)ncc3c2c1 | -22 | . | 59* | 19 | i | 22
O=C(CCS(=O)(=O)c1cccc2nsnc12)NCc1ccccc1Cl | -8 | 33* | -2 | 1 | i | 0
O=c1oc2ccc(Cl)cc2nc1/C=C(\O)c1ccco1 | -78 | -1 | 3 | -1 | i | 17
O=C(Nc1cccc([N+](=O)[O-])c1)c1cc2ccccc2cc1O | -1 | -2 | 61* | -3 | + | 33
O=C(O)c1ccc(COc2ccc3ccccc3c2/C=C2/NC(=O)N(Cc3ccc(F)cc3)C2=O)cc1 | -9 | -2 | 18 | . | i | 26
COc1cc2c(cc1OC)[C@H](C)N(C(=O)NCc1ccccc1)CC2 | -4 | . | -3 | 1 | i | 10
SMILES | PABP1 MLLE inh | eIF4E 4G PPI | eIF4H FP inh | HCV core dimer | PABP FP inh | SUMO HTRF inh
CCCNS(=O)(=O)c1cc2c(cc1Br)CCN2C(=O)CC | 7 | . | . | . | . | .
COc1ccccc1/C=C1/SC(=O)N(CCC(=O)Nc2ccc(S(=O)(=O)Nc3nccs3)cc2)C1=O | -1 | 8 | 25 | 28 | i | 59*
Cc1cccc(S(=O)(=O)C(C#N)c2nc3ccccc3nc2N2CC(C)OC(C)C2)c1 (stereo not drawn) | 9 | 10 | 95 | 10 | i | 71
CCn1nnnc1SCC(=O)Nc1cccc(NC(C)=O)c1 | 4 | 37*[fluorescence artefact?] | -3 | 2 | i | -5
O=C(COc1ccccc1)N/N=C/c1ccc([N+](=O)[O-])o1 | 6 | 3 | 51* | 0 | + | 7
Cc1cc(/C=C2\SC(=O)N(C)C2=O)c(C)n1-c1ccc(O)cc1 | 8 | . | 12 | 16 | i | 74*
Cc1ccc(NC(=O)CN(C)CC(=O)Nc2ccccc2Oc2ccccc2)cc1 | -5 | 3 | -1 | 6 | i | 3
O=CN/C=C/c1cc(O)ccc1O | 33 | 0 | 94* | -7 | + | 39
COc1ccc(NC(=O)c2ccco2)cn1 | 52* | . | ? | 11 | ? | 8
C=CCNC(=S)NNC(=O)CC12CC3CC(CC(C3)C1)C2 | -38 | -5 | 4 | -4 | i | 4
CCOC(=O)C1=c2s/c(=C\c3ccncc3)c(=O)n2C(N)=C(C(=O)OC)C1c1ccncc1 (stereo not drawn) | 9 | 7 | 1 | 4 | i | 4
CCCNC(=O)C1(C)CCCN(C(=O)C2(c3ccc(Cl)cc3)CCCC2)C1 (stereo not drawn) | 3 | . | . | . | . | .
Oc1ccc(/C=N/n2cc(-c3ccccc3)[nH]c2=S)cc1 | 43* | -3 | 0 | -6 | i | 16
Cc1ccc(S(=O)(=O)Nc2cccc3cccnc23)cc1 | 10 | -13 | 20 | 6 | i | -86
CCOC(=O)c1cccc(-n2cccc2/C=C2\NC(=O)N(CC(=O)O)C2=O)c1 | -1 | . | . | . | . | .
C=CCN(C(=O)c1csnn1)C(C(=O)NCc1ccc(F)cc1)c1sccc1C (stereo not drawn) | -1 | . | -8 | -1 | i | 0
Cc1cccc(NC(=O)c2sc3nc4c(c(-c5cccs5)c3c2N)CN(C)CC4)c1 | -12 | -3 | 110* | -4 | + | 24
Cc1ccc(-c2c(C#N)c(N)nc3c2CCCCC3)o1 | 9 | -1 | 63* | 1 | + | 33
CSc1nc2oc3c(c2c2nncn12)CC(C)(C)SC3 | 45* | 7 | 32 | -3 | i | -3
CCOC(=O)/C(C#N)=C/c1cccn1-c1ccc(Cl)cc1 | -2 | 1 | -13 | -1 | i | 29
CC(=O)Nc1nnc(CCS(=O)(=O)c2ccc(C)cc2)s1 | 22 | . | . | 0 | . | .
Cc1ccc(S(=O)(=O)N2CCOCC2)cc1NC(=O)COC(=O)CNC(=O)c1ccc(Cl)cc1Cl | -7 | . | -3 | . | i | 4
Cc1cc(NC(=O)CSc2nc(=O)cc(N)n2-c2ccc(Cl)cc2)no1 | 6 | -4 | -9 | 1 | i | 0
